# According to ChEMBL document CHEMBL5724801, “EUbOPEN Chemogenomics Library - Multiplex” (2024):
# Values joined by “and” are separate entries in the source; they are usually repeats but may differ in a detail not shown here. Identical values can stand only once.
# Test system: U2OS
# Experiment: Multiplex assay against U2OS
# Format: toxicity, cell-based
# Settings: human
# Summary of the method: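 With compound added, live cells were imaged on a CQ1 microscope at 37°C and 5% CO2; staining with Hoechst33342, BioTracker Green Microtubule Cytoskeleton Dye, MitoTracker Red and Annexin V Alexa Fluor 680 had been done at seeding. The CellPathfinder machine-learning gating scheme split cells into Hoechst high-intensity objects or normal cells, normal cells into healthy, pyknosed or fragmented nuclei, and pyknosed cells into mitotic or apoptotic. The tubulin, mitochondrial-mass and membrane-permeability phenotypes are per cents of healthy-nucleus cells.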
# [1] = 12 h, 1 µM, compound concentration 1 uM
# [2] = 12 h, 10 µM, compound concentration 10 uM
# [3] = 24 h, 1 µM, compound concentration 1 uM
# [4] = 24 h, 10 µM, compound concentration 10 uM
# [5] = 48 h, 1 µM, compound concentration 1 uM
# [6] = 48 h, 10 µM, compound concentration 10 uM
smiles,measurement,setting,value
CCn1c(-c2nc3cc(C(=O)N4CCCC(N)C4)ccc3n2C)cc2ccccc21.Cl (configuration not stated),Population Healthy Nuclei (%),[1],67% and 77% and 89.25% and 83.07%
same,Population Hoechst High Intensity Objects (%),[1],0% and 5%
same,Population Membrane Permeable-Phenotype (%),[1],4% [middle of 4 runs]
same,Population Normal (%),[1],99% and 94% and 100%
same,Population Tubulin-Different-Phenotype (%),[1],2.36% [middle of 4 runs]
same,Population Apoptotic (%),[2],48% [middle of 4 runs]
same,Population Healthy Nuclei (%),[2],56% and 60% and 74.57% and 67.27%
same,Population Hoechst High Intensity Objects (%),[2],2% and 1% and 0%
same,Population Mitotic Cells (%),[2],51% and 45% and 65.85% and 73.91%
same,Population Normal (%),[2],97% and 98% and 100%
same,Population Pyknosed Nuclei (%),[2],19% and 18% and 23.43% and 27.88%
same,Population Tubulin-Different-Phenotype (%),[2],27% and 48% and 33.72% and 25.23%
same,Total Cell Count,[2],277 [middle of 4 runs]
same,Population Apoptotic (%),[3],66% [middle of 4 runs]
same,Population Healthy Nuclei (%),[3],68% and 92.18% and 84.19%
same,Population Hoechst High Intensity Objects (%),[3],1% and 3% and 0.17% and 0%
same,Population Normal (%),[3],98% and 96% and 99.83% and 100%
same,Population Pyknosed Nuclei (%),[3],9% and 5% and 6.49% and 13.68%
same,Population Apoptotic (%),[4],62% and 73% and 40% and 53.33%
same,Population Healthy Nuclei (%),[4],54% and 64% and 74.61% and 71.91%
same,Population Hoechst High Intensity Objects (%),[4],2% and 3% and 0%
same,Population Mitotic Cells (%),[4],46.67% [middle of 4 runs]
same,Population Normal (%),[4],97% and 96% and 100%
same,Population Pyknosed Nuclei (%),[4],17% and 16% and 21.16% and 25.28%
same,Population Tubulin-Different-Phenotype (%),[4],15.62% [middle of 4 runs]
same,Population Apoptotic (%),[5],75% and 70% and 44% and 47.83%
same,Population Healthy Nuclei (%),[5],76% and 70% and 90.93% and 86.01%
same,Population Hoechst High Intensity Objects (%),[5],2% and 4% and 0%
same,Population Membrane Permeable-Phenotype (%),[5],8% and 10% and 1.19% and 2.66%
same,Population Mitochondria Different-Phenotype (%),[5],3% and 9% and 0.33% and 7.4%
same,Population Mitotic Cells (%),[5],52.17% [middle of 4 runs]
same,Population Normal (%),[5],97% and 95% and 100%
same,Population Pyknosed Nuclei (%),[5],6% and 7% and 7.4% and 11.7%
same,Population Tubulin-Different-Phenotype (%),[5],5% and 8% and 1.41% and 1.78%
same,Population Apoptotic (%),[6],78% and 77% and 57.94% and 60%
same,Population Healthy Nuclei (%),[6],53% and 64% and 76.68% and 73.28%
same,Population Hoechst High Intensity Objects (%),[6],5% and 6% and 0% and 0.4%
same,Population Mitotic Cells (%),[6],40% [middle of 4 runs]
same,Population Normal (%),[6],94% and 93% and 100% and 99.6%
same,Population Pyknosed Nuclei (%),[6],19% and 16% and 18.03% and 22.27%
same,Population Tubulin-Different-Phenotype (%),[6],14.92% [middle of 4 runs]
CC/C(=C(\c1ccc(O)cc1)c1ccc(OCCN(C)C)cc1)c1ccccc1 [AFIMOXIFENE],Population Fragmented Nuclei (%),[1],0.84% and 5.44%
same,Population Healthy Nuclei (%),[1],90.45% and 83.67%
same,Population Hoechst High Intensity Objects (%),[1],0%
same,Population Membrane Permeable-Phenotype (%),[1],4.07%
same,Population Mitochondria Different-Phenotype (%),[1],0.62% and 4.88%
same,Population Mitotic Cells (%),[1],51.61% and 87.5%
same,Population Normal (%),[1],100%
same,Population Pyknosed Nuclei (%),[1],8.71% and 10.88%
same,Population Tubulin-Different-Phenotype (%),[1],2.48% and 1.63%
same,Total Cell Count,[1],356 and 147
same,Population Apoptotic (%),[2],35.09% and 27.27%
same,Population Fragmented Nuclei (%),[2],2.04% and 0.59%
same,Population Healthy Nuclei (%),[2],78.57% and 73.37%
same,Population Hoechst High Intensity Objects (%),[2],0%
same,Population Membrane Permeable-Phenotype (%),[2],0.43% and 5.65%
same,Population Mitotic Cells (%),[2],64.91% and 72.73%
same,Population Normal (%),[2],100%
same,Population Pyknosed Nuclei (%),[2],19.39% and 26.04%
same,Population Tubulin-Different-Phenotype (%),[2],5.63% and 4.84%
same,Total Cell Count,[2],294 and 169
same,Population Apoptotic (%),[3],53.06% and 20%
same,Population Fragmented Nuclei (%),[3],1.85% and 5.11%
same,Population Healthy Nuclei (%),[3],88.09% and 83.52%
same,Population Hoechst High Intensity Objects (%),[3],0%
same,Population Membrane Permeable-Phenotype (%),[3],0.93% and 2.04%
same,Population Mitochondria Different-Phenotype (%),[3],0.7% and 6.12%
same,Population Mitotic Cells (%),[3],46.94% and 80%
same,Population Normal (%),[3],100%
same,Population Pyknosed Nuclei (%),[3],10.06% and 11.36%
same,Population Tubulin-Different-Phenotype (%),[3],2.04%
same,Total Cell Count,[3],487 and 176
same,Population Apoptotic (%),[4],33.75% and 23.46%
same,Population Fragmented Nuclei (%),[4],2.3%
same,Population Healthy Nuclei (%),[4],77.24% and 56.72%
same,Population Hoechst High Intensity Objects (%),[4],0%
same,Population Membrane Permeable-Phenotype (%),[4],0.99% and 3.51%
same,Population Mitotic Cells (%),[4],66.25% and 76.54%
same,Population Normal (%),[4],100%
same,Population Pyknosed Nuclei (%),[4],20.46% and 40.3%
same,Population Tubulin-Different-Phenotype (%),[4],7.95% and 3.51%
same,Total Cell Count,[4],391 and 201
same,Population Apoptotic (%),[5],41.05% and 54.05%
same,Population Fragmented Nuclei (%),[5],1.6% and 5.32%
same,Population Healthy Nuclei (%),[5],87.51% and 81.56%
same,Population Hoechst High Intensity Objects (%),[5],0%
same,Population Membrane Permeable-Phenotype (%),[5],1.18% and 2.61%
same,Population Mitochondria Different-Phenotype (%),[5],0.26% and 4.78%
same,Population Mitotic Cells (%),[5],58.95% and 45.95%
same,Population Normal (%),[5],100%
same,Population Pyknosed Nuclei (%),[5],10.88% and 13.12%
same,Population Tubulin-Different-Phenotype (%),[5],0.79% and 1.74%
same,Population Apoptotic (%),[6],43.75% and 40.78%
same,Population Fragmented Nuclei (%),[6],4.78% and 5.95%
same,Population Healthy Nuclei (%),[6],74.84% and 55.76%
same,Population Hoechst High Intensity Objects (%),[6],0%
same,Population Membrane Permeable-Phenotype (%),[6],2%
same,Population Mitotic Cells (%),[6],56.25% and 59.22%
same,Population Normal (%),[6],100%
same,Population Pyknosed Nuclei (%),[6],20.38% and 38.29%
same,Population Tubulin-Different-Phenotype (%),[6],7.66% and 8.67%
same,Total Cell Count,[6],628 and 269
